How the values were obtained:
[1] = Selectivity index, ratio of CC50 for human HepG2 cells to IC50 for chloroquine-resistant and mefloquine-sensitive Plasmodium falciparum W2; type: functional
[2] = Cytotoxicity against human HepG2 cells after 24 hrs by MTT assay; type: cell-based
[3] = system: Plasmodium falciparum; test: Antimalarial activity against chloroquine-resistant and mefloquine-sensitive Plasmodium falciparum W2 infected in human erythrocytes after 48 hrs by HRP2-ELISA; type: functional, organism-based; conditions: W2, 48 h
Outline: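 Ring-stage cultures sorbitol-synchronized; RBC suspension at 0.05% parasitemia, 1.5% hematocrit in RPMI with 10% human plasma, exposed to serial compound concentrations 48 h. Background wells harvested at 24 h and subtracted. Freeze-thaw lysis, then anti-HRP2 sandwich ELISA with TMB, absorbance 450 nm. IC50 from sigmoidal dose-response versus drug-free and standard-drug controls; triplicate per concentration, experiments in duplicate.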

SMILES | Ratio CC50/IC50 [1] | CC50 at 24 h [2] | IC50 ([3]; read-out: IC50) | IC50 ([3]; read-out: pIC50 (converted))
COc1c(F)c(F)cc(C(=O)OCc2cn(-c3ccnc4cc(Cl)ccc34)nn2)c1F | <20 | > 2230 µM | > 112 µM | 
CN(C)c1ccc(-c2cn(-c3ccnc4cc(Cl)ccc34)nn2)cc1 | >71.1 | > 2860 µM | 40.3 µM | 39.8 µM
Fc1ccc(-c2cn(-c3ccnc4cc(Cl)ccc34)nn2)cc1 | <20 | > 3090 µM | > 154 µM | 
Cc1ccc(-c2cn(-c3ccnc4cc(Cl)ccc34)nn2)cc1 | <2.2 | 352 µM | > 156 µM | 
Clc1ccc2c(-n3cc(-c4ccccc4)nn3)ccnc2c1 | <7.2 | 574 µM | > 80 µM | 
OCCCc1cn(-c2ccnc3cc(Cl)ccc23)nn1 | 15.7 | 151 µM | 9.6 µM | 10 µM
CC(C)(O)c1cn(-c2ccnc3cc(Cl)ccc23)nn1 | 4.9 | 442 µM | 90.3 µM | 
Clc1ccc2c(-n3cc(C4CCCCC4)nn3)ccnc2c1 | <40 | > 3200 µM | > 80 µM | 
COc1ccc2cc(-c3cn(-c4ccnc5cc(Cl)ccc45)nn3)ccc2c1 | <20 | > 2590 µM | > 129 µM | 
O=C(OCCCc1cn(-c2ccnc3cc(Cl)ccc23)nn1)c1ccccc1 | <9.4 | 1200 µM | > 128 µM | 
COc1ccc(C(=O)OCCCc2cn(-c3ccnc4cc(Cl)ccc34)nn2)cc1 | <3 | 347 µM | > 113 µM | 
CCc1ccc(C(=O)OCCCc2cn(-c3ccnc4cc(Cl)ccc34)nn2)cc1 | <21.4 | > 2550 µM | > 119 µM | 
O=C(OCCCc1cn(-c2ccnc3cc(Cl)ccc23)nn1)c1ccc(C(F)(F)F)cc1 | <20 | > 2170 µM | > 109 µM | 
CC(C)(C)c1ccc(C(=O)OCCCc2cn(-c3ccnc4cc(Cl)ccc34)nn2)cc1 | <20 | > 2230 µM | > 112 µM | 
Cc1ccc(C(=O)OCCCc2cn(-c3ccnc4cc(Cl)ccc34)nn2)cc1 | <20 | > 2460 µM | > 123 µM | 
CCc1ccc(C(=O)OCc2cn(-c3ccnc4cc(Cl)ccc34)nn2)cc1 | <20 | > 2550 µM | > 128 µM | 
CCc1ccccc1C(=O)OCc1cn(-c2ccnc3cc(Cl)ccc23)nn1 | <20 | > 2550 µM | > 128 µM | 
CC(C)(C)c1ccc(C(=O)OCc2cn(-c3ccnc4cc(Cl)ccc34)nn2)cc1 | <20 | > 2380 µM | > 119 µM | 
O=C(OCc1cn(-c2ccnc3cc(Cl)ccc23)nn1)c1ccccc1 | <20 | > 2750 µM | > 137 µM | 
O=C(OCc1cn(-c2ccnc3cc(Cl)ccc23)nn1)c1ccc(C(F)(F)F)cc1 | <9.2 | 1070 µM | > 116 µM | 
COc1ccc(C(=O)OCc2cn(-c3ccnc4cc(Cl)ccc34)nn2)cc1 | <2.4 | 303 µM | > 127 µM | 
O=C(OCc1cn(-c2ccnc3cc(Cl)ccc23)nn1)c1ccc(Cl)cc1 | 21.5 | 484 µM | 22.5 µM | 22.9 µM
CCN(CC)Cc1cn(-c2ccnc3cc(Cl)ccc23)nn1 | <11.2 | 1850 µM | > 166 µM | 
CN(C)Cc1cn(-c2ccnc3cc(Cl)ccc23)nn1 | 67.5 | 1850 µM | 27.4 µM | 26.9 µM
Clc1ccc2c(-n3cc(CN4CCOCC4)nn3)ccnc2c1 | <20 | > 3040 µM | > 152 µM | 
Clc1ccc2c(-n3cc(CN4CCCCC4)nn3)ccnc2c1 | <7.2 | 1110 µM | > 153 µM | 
OC1CCN(Cc2cn(-c3ccnc4cc(Cl)ccc34)nn2)CC1 | 22.7 | 930 µM | 40.9 µM | 40.7 µM
CCN(CC)CCCC(C)Nc1ccnc2cc(Cl)ccc12 (configuration not stated) [CHLOROQUINE] |  | 810 µM |  | 
